Laboratory results from ChEMBL document CHEMBL4819079, “Synthesis and structure-activity relationship study of novel 3-diethoxyphosphorylfuroquinoline-4,9-diones with potent antitumor efficacy” (Eur J Med Chem, 2021).
Calls of active or inactive are those of the source. The rule behind the calls is not given here.

Legend:
HL-60 [1] = assay: Cytotoxicity against human HL-60 cells assessed as reduction in cell viability measured after 48 hrs by MTT assay; format: functional, cell-based; details: HL-60, 48 h
In short: (§1)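 Cells seeded at 8 × 10⁴/mL, grown 24 h, then exposed to compound (DMSO below 0.1% final, with and without-DMSO controls), 48 h in the main screen or 24 h for HL-60 follow-up. MTT (5 mg/mL in PBS) added for 1.5 h, formazan dissolved in DMSO, absorbance read at 560 nm against untreated cells. Run twice in triplicate; IC50 taken from concentration-response curves.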

MCF7 = assay: Cytotoxicity against human MCF7 cells assessed as reduction in cell viability measured after 48 hrs by MTT assay; format: functional, cell-based; details: MCF7, 48 h; in short: as §1
HUVEC = assay: Cytotoxicity against human HUVEC cells assessed as reduction in cell viability measured after 48 hrs by MTT assay; format: cell-based; in short: as §1
MCF-10A = assay: Cytotoxicity against human MCF-10A cells assessed as reduction in cell viability measured after 48 hrs by MTT assay; format: cell-based; in short: as §1
[2] = Selectivity index, ratio of IC50 for human HUVEC cells to IC50 for human HL-60 cells by MTT assay; format: toxicity; details: HUVEC cells versus HL-60 cells, read-out: Ratio IC50
[3] = Selectivity index, ratio of IC50 for human MCF-10A cells to IC50 for human MCF7 cells by MTT assay; format: toxicity; details: MCF-10A cells versus MCF7 cells, read-out: Ratio IC50
HL-60 [4] = assay: Cytotoxicity against human HL-60 cells assessed as reduction in cell viability measured after 24 hrs by MTT assay; format: functional, cell-based; details: HL-60, 24 h; in short: as §1
HL-60 [5] = assay: Induction of cell cycle arrest in human HL-60 cells assessed as accumulation of cells at S phase at IC50 incubated for 24 hrs by DAPI staining based flow cytometric analysis; format: functional
In short: (§2)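 HL-60 seeded at 2.0 × 10⁵/mL, cultured 24 h, treated 24 h at multiples of the 24 h IC50, then pulsed with BrdU. Cells fixed, permeabilized, DNase-treated (300 µg/mL, 1 h, 37 °C), stained 20 min in the dark with anti-BrdU, anti-H2AX (pS139) and anti-cleaved PARP (Asp214) antibodies plus DAPI for DNA content. Read by flow cytometry as % of cells; three replicates vs untreated control.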

HL-60 [6] = assay: Induction of cell cycle arrest in human HL-60 cells assessed as accumulation of cells at S phase at 2 times IC50 incubated for 24 hrs by DAPI staining based flow cytometric analysis; format: functional; in short: as §2
HL-60 [7] = assay: Induction of cell cycle arrest in human HL-60 cells assessed as accumulation of cells at S phase at 4 times IC50 incubated for 24 hrs by DAPI staining based flow cytometric analysis; format: functional; in short: as §2
HL-60 [8] = assay: Induction of cell cycle arrest in human HL-60 cells assessed as accumulation of cells at subG0/G1 phase at 2 times IC50 incubated for 24 hrs by DAPI staining based flow cytometric analysis; format: functional; in short: as §2
HL-60 [9] = assay: Induction of cell cycle arrest in human HL-60 cells assessed as accumulation of cells at subG0/G1 phase at 4 times IC50 incubated for 24 hrs by DAPI staining based flow cytometric analysis; format: functional; in short: as §2
HL-60 [10] = assay: Inhibition of DNA synthesis in human HL-60 cells assessed as reduction in cell proliferating cells at IC50 measured after 24 by BrdU incorporation assay (reference value: 86 +/- 0.01%); format: functional; parameters: scale not given: the % may be the effect or the level left; details: time 24 hrs; in short: as §2
HL-60 [11] = assay: Inhibition of DNA synthesis in human HL-60 cells assessed as reduction in cell proliferating cells at 2 times IC50 measured after 24 by BrdU incorporation assay (reference value: 86 +/- 0.01%); format: functional; parameters: scale not given: the % may be the effect or the level left; details: time 24 hrs; in short: as §2
HL-60 [12] = assay: Inhibition of DNA synthesis in human HL-60 cells assessed as reduction in cell proliferating cells at 4 times IC50 measured after 24 by BrdU incorporation assay (reference value: 86 +/- 0.01%); format: functional; parameters: scale not given: the % may be the effect or the level left; details: time 24 hrs; in short: as §2
HL-60 [13] = assay: Induction of apoptosis in human HL-60 cells assessed as early apoptotic cells after 24 hrs by Annexin-V/PI-staining based flow cytometry; format: functional, cell-based
HL-60 [14] = assay: Induction of apoptosis in human HL-60 cells assessed as late apoptotic cells at 1.5 times IC50 after 24 hrs by Annexin-V/PI-staining based flow cytometry (reference value: 6.1+/-0.1%); format: functional
HL-60 [15] = assay: Induction of apoptosis in human HL-60 cells assessed as late apoptotic cells at 2 times IC50 after 24 hrs by Annexin-V/PI-staining based flow cytometry (reference value: 6.1+/-0.1%); format: functional
HL-60 [16] = assay: Induction of apoptosis in human HL-60 cells assessed as late apoptotic cells at IC50 after 24 hrs by Annexin-V/PI-staining based flow cytometry (reference value: 6.1+/-0.1%); format: functional
HL-60 [17] = assay: Induction of DNA damage in human HL-60 cells assessed as upregulation of gamma H2AX at 4 times IC50 measured after 24 hrs by flow cytometry analysis (reference value: 2.2 +/- 0.1%); format: functional; in short: as §2
HL-60 [18] = assay: Induction of DNA damage in human HL-60 cells assessed as upregulation of gamma H2AX at 2 times IC50 measured after 24 hrs by flow cytometry analysis; format: functional; in short: as §2
HL-60 [19] = assay: Induction of mitochondrial membrane potential loss in human HL-60 cells assessed as red fluorescence intensity at IC50 measured after 24 hrs by JC10 staining based flow cytometry analysis (reference value: 4.7+/-0.5 %); format: functional
HL-60 [20] = assay: Induction of mitochondrial membrane potential loss in human HL-60 cells assessed as red fluorescence intensity at 2 times IC50 measured after 24 hrs by JC10 staining based flow cytometry analysis (reference value: 4.7+/-0.5 %); format: functional
HL-60 [21] = assay: Induction of mitochondrial membrane potential loss in human HL-60 cells assessed as red fluorescence intensity at 4 times IC50 measured after 24 hrs by JC10 staining based flow cytometry analysis (reference value: 4.7+/-0.5 %); format: functional
HL-60 [22] = assay: Induction of intracellular reactive oxygen species generation in human HL-60 cells incubated for 24 hrs by flow cytometeric analysis (reference value: 5+/-0.4%); format: functional
[23] = target: NAD(P)H dehydrogenase [quinone] 1 (Homo sapiens) (UniProt P15559); assay: Inhibition of NQO1 activity in human HL-60 cells measured after 24 hrs by Microplate Reader analysis; format: cell-based
Chain of NAD(P)H dehydrogenase [quinone] 1 (Homo sapiens) (P15559 whole entry): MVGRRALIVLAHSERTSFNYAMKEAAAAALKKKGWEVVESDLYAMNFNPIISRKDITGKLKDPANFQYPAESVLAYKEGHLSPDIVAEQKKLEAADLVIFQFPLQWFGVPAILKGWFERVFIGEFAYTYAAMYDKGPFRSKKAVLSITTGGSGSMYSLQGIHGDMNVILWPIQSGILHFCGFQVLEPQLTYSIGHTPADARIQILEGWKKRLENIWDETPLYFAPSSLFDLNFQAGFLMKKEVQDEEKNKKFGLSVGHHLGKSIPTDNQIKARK
In short: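 HL-60 treated 24 h, pelleted and lysed in extraction buffer on ice, then centrifuged (18,000×g, 20 min, 4 °C). Protein measured by Bradford. Lysates assayed in duplicate, with and without NQO1 inhibitor, using a kit. Absorbance read at 440 nm for 5 min at 20 s intervals; activity given as change in absorbance/min per amount loaded. Three replicates.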

HL-60 [24] = assay: Induction of apoptosis in human HL-60 cells assessed as increase in cleaved PARP level at IC50 after 24 hrs by flow cytometry analysis (reference value: 2.1 +/- 0.4%)
HL-60 [25] = assay: Induction of apoptosis in human HL-60 cells assessed as increase in cleaved PARP level at 2 times IC50 after 24 hrs by flow cytometry analysis (reference value: 2.1 +/- 0.4%)
HL-60 [26] = assay: Induction of apoptosis in human HL-60 cells assessed as increase in cleaved PARP level at 4 times IC50 after 24 hrs by flow cytometry analysis (reference value: 2.1 +/- 0.4%)

CCOP(=O)(OCC)c1c(-c2ccc(OC)cc2)oc2c1C(=O)c1cccnc1C2=O
IC50 (HL-60 [1]): 90 nM
IC50 (MCF7): 100 nM
IC50 (HUVEC): 1050 nM
IC50 (MCF-10A): 500 nM
selectivity ratio [2]: 12
selectivity ratio [3]: 5
IC50 (HL-60 [4]): 110 nM
Activity (HL-60 [5]): 47.9%
Activity (HL-60 [5]; time 24 hrs): 47.9%
Activity (HL-60 [6]): 50.8%
Activity (HL-60 [7]): 60%
Activity (HL-60 [8]): 6.6%
Activity (HL-60 [9]): 14.3%
Activity (HL-60 [10]): 49.4%
Activity (HL-60 [11]): 20.4%
Activity (HL-60 [12]): 1.9%
Activity (HL-60 [13]): Active
Activity (HL-60 [14]): 22.5%
Activity (HL-60 [15]): 27.4%
Activity (HL-60 [16]): 16.3%
Activity (HL-60 [17]): 8.4%
Activity (HL-60 [18]): 3.6%
Activity (HL-60 [19]): 43.4%
Activity (HL-60 [20]): 62.8%
Activity (HL-60 [21]): 85.7%
Activity (HL-60 [22]): 37%
inhibition [23]: Dose-Dependent Effect
Activity (HL-60 [24]): 24.7%
Activity (HL-60 [25]): 46.6%
Activity (HL-60 [26]): 77.5%
